In ChEMBL document CHEMBL3217651, “A furoxan-amodiaquine hybrid as a potential therapeutic for three parasitic diseases()” (Medchemcomm, 2012):
pIC50: −log10 of the molar value. Activity calls are given as the source filed them. The calls are words filed in the database; no cut-off is given here.

Assays:
Plasmodium falciparum [1] = test: Antimalarial activity against chloroquine-sensitive Plasmodium falciparum 3D7 infected in human erythrocytes after 72 hrs by SYBR Green I staining; conditions: 3D7, 72 h
Schistosoma mansoni [2] = test: Antischistosomiasis activity against Schistosoma mansoni assessed as worm mobility and survival at 50 uM after 24 hrs by stereomicroscopic analysis; format: functional, organism-based
In short: (§1)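 Adult worms perfused with RPMI 1640 from female Swiss-Webster mice 7 weeks after cercarial infection. They were washed and held at 15–20 per well in cRPMI (25 mM HEPES, penicillin/streptomycin, 10% FBS) overnight at 37 °C, 5% CO2. Compound from 10 mM DMSO stock was tested at 50, 10, 5 and 1 μM against DMSO-only wells. Media plus compound were renewed every 48 h; motility and survival scored by stereomicroscope, 10 s per worm.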

Schistosoma mansoni [3] = test: Antischistosomiasis activity against Schistosoma mansoni at 5 nM to 50 uM by thioredoxin glutathione reductase biochemical assay; format: functional
In short: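 S. mansoni TGR (20 nM) preincubated 10 min at room temperature with 100 μM NADPH and compound (50 μM to 5 nM, eight levels) in 0.1 M potassium phosphate pH 7.4, 10 mM EDTA. Then 3 mM DTNB was added and A412 followed over the first 3 min. Residual activity was expressed relative to DMSO controls, in triplicate, and IC50 derived.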

Ancylostoma ceylanicum [4] = test: Nematicidal activity against Ancylostoma ceylanicum assessed as live/dead worms at 100 uM up to 120 hrs by adult worm killing assay; format: functional, organism-based
In short: (§2)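 Adult A. ceylanicum taken from small intestine of infected Syrian hamsters, cultured in RPMI 1640 with 50% FCS, penicillin/streptomycin, Fungizone. Ten worms per well, 2 wells per treatment, with 100 μM compound; DMSO and 100 μM albendazole controls. Wells scored by light microscopy every 24 h for percent live/dead, death meaning complete loss of motility, across 120 h.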

Plasmodium falciparum [5] = test: Antimalarial activity against chloroquine-sensitive Plasmodium falciparum 3D7 infected in human erythrocytes after 96 hrs by luciferase based delayed death assay; format: functional, organism-based; conditions: 3D7, 96 h
In short: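 Delayed-death format of the 3D7 erythrocyte proliferation assay: parasites incubated 96 hours with compound so that activity against progeny is detected, with luciferase as the viability reporter; IC50 taken from this read-out.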

Schistosoma mansoni [6] = test: Antischistosomiasis activity against Schistosoma mansoni assessed as worm mobility and survival at 10 uM by stereomicroscopic analysis; format: functional, organism-based
In short: as §1

Ancylostoma ceylanicum [7] = test: Nematicidal activity against Ancylostoma ceylanicum assessed as live/dead worms at 100 uM after 72 hrs by adult worm killing assay; format: functional, organism-based
In short: as §2

Plasmodium falciparum [8] = test: Ratio of IC50 for chloroquine-sensitive Plasmodium falciparum 3D7 by luciferase based delayed death assay to IC50 for chloroquine-sensitive Plasmodium falciparum 3D7 by SYBR Green I staining; format: functional
In short: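 P. falciparum 3D7 in human erythrocytes (0.3% parasitemia, 2.5% hematocrit final), seven fivefold dilutions from 5.7 or 29 μM. Standard format: 72 h at 37 °C, 5% CO2, then saponin/Triton lysis with SYBR Green I overnight in the dark, fluorescence 485/535 nm. Delayed-death format: 96 h, luciferase viability read-out. The line is the ratio of the delayed-death IC50 to the SYBR IC50.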

| Activity (Schistosoma mansoni [3]) | Structure (SMILES) | pIC50 (Plasmodium falciparum [1]) | Activity (Schistosoma mansoni [2]) | Activity (Ancylostoma ceylanicum [4]) | pIC50 (Plasmodium falciparum [5]) | Activity (Schistosoma mansoni [6]) | Activity (Ancylostoma ceylanicum [7]) | Ratio IC50 (Plasmodium falciparum [8]) |
| --- | --- | --- | --- | --- | --- | --- | --- | --- |
| Active | CC(C)(C)NCc1cc(Nc2ccnc3cc(Cl)ccc23)cc(-c2no[n+]([O-])c2C#N)c1 | 7.40 | Active | Active | 6.20 | inactive | Active | – |
| Active | N#Cc1c(-c2ccccc2)no[n+]1[O-] [FUROXAN] | – | – | – | – | Active | – | – |
| – | CCN(CC)Cc1cc(Nc2ccnc3cc(Cl)ccc23)ccc1O | 7.82 | – | – | < 5.00 | – | – | – |
| – | C[C@@H]1CC[C@H]2[C@@H](C)C(=O)O[C@@H]3O[C@@]4(C)CC[C@@H]1[C@]32OO4 [ARTEMISININ] | 7.96 | – | – | 7.92 | – | – | – |
| – | CC(C)(C)N(Cc1cc(Nc2ccnc3cc(Cl)ccc23)cc(-c2no[n+]([O-])c2/C=N/O)c1)N=O | 7.62 | – | – | 5.97 | – | – | 50 |
| – | CC(C)(C)NCc1cc(Br)cc(Nc2ccnc3cc(Cl)ccc23)c1 | 8.15 | – | – | 7.19 | – | – | – |
| – | CC(C)(C)N(Cc1cc(Nc2ccnc3cc(Cl)ccc23)cc(-c2no[n+]([O-])c2C#N)c1)N=O | 6.95 | – | – | < 4.82 | – | – | – |
